In ChEMBL document CHEMBL2331371, “Natural products inspired synthesis of neuroprotective agents against H₂O₂-induced cell death” (Bioorg Med Chem Lett, 2013):
The source made the active and inactive calls. No cut-off for these calls is given here.

Legend:
[1] = system: PC-12; test: Neuroprotective activity against H2O2-induced oxidative stress in rat PC12 cells assessed as increase in cell viability treated for 6 hrs prior to H2O2 addition measured after 18 hrs by Synergy Hybrid H1 reader analysis; type: functional, cell-based
Outline: (§1)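 PC12 cells pretreated 6 h with compound at 0.1, 1, 10, 50, 100 or 150 µM, then challenged with 100 µM H2O2 for a further 18 h. Untreated cells served as 100% survival. Cells harvested for viability assay. Triplicates with three separate culture batches; means ± SEM, Student t-test, p<0.05.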

[2] = system: PC-12; test: Effect on Na+/K+ ATPase activity in rat PC12 cells assessed as inorganic phosphate liberation using ATP as substrate at 50 uM after 1 hr by colorimetric analysis; type: cell-based
Outline: (§2)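 Adherent PC12 cells exposed 1 h to 50 µM compound, either alone or together with 100 µM H2O2, then harvested. ATPase assayed in two parallel runs, total and ouabain-insensitive. Inorganic phosphate formed in 30 min quantified colorimetrically; Na+/K+-ATPase activity taken as the difference without versus with ouabain. Triplicate experiments; means ± SEM, Student t-test.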

[3] = system: PC-12; test: Inhibition of H2O2-induced decrease in Na+/K+ ATPase activity in rat PC12 cells assessed as increase in inorganic phosphate liberation using ATP as substrate at 50 uM after 1 hr by colorimetric analysis in presence H2O2; type: cell-based; outline: as §2
[4] = system: PC-12; test: Neuroprotective activity against H2O2-induced oxidative stress in rat PC12 cells assessed as increase in cell viability at 0.1 to 150 uM treated for 6 hrs prior to H2O2 addition measured after 18 hrs by Synergy Hybrid H1 reader analysis; type: functional, cell-based
Outline: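 PC12 cells pretreated 6 h with test agent (0.1, 1, 10, 50, 100, 150 µM), then 100 µM H₂O₂ added for a further 18 h. Untreated cells set as 100% survival; H₂O₂-only cells as injury control. Cells then harvested for viability assay. Triplicate runs over three separate culture batches; means ± SEM, Student t-test, p < 0.05.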

[5] = system: PC-12; test: Neuroprotective activity against H2O2-induced oxidative stress in rat PC12 cells assessed as increase in cell viability at 0.1 to 10 uM treated for 6 hrs prior to H2O2 addition measured after 18 hrs by Synergy Hybrid H1 reader analysis; type: functional, cell-based; outline: as §1

Compound: C[C@]12CCCC[C@@]1(O)C(=O)C[C@H]2c1ccco1
- Activity [1]: Dose-dependent effect
- Activity [2]: inactive
- inhibition [3]: Active

Compound: C[C@]12CCCC[C@@]1(O)OC(=O)C=C2c1ccoc1
- Activity [1]: Dose-dependent effect
- Activity [2]: inactive
- inhibition [3]: Active

Compound: C[C@]12CCCC[C@@]1(O)C(=O)CC2c1ccoc1 (single isomer, unassigned)
- Activity [2]: inactive
- Activity [4]: Active

Compound: C[C@]12CCCC[C@@]1(O)C(=O)C=C2c1ccco1
- Activity [2]: inactive
- inhibition [3]: Active
- Activity [4]: Active

Compound: C[C@]12CCCC[C@H]1C(=O)C=C2c1ccoc1
- Activity [5]: Active
- Activity [1]: Dose-dependent effect
- Activity [2]: inactive
- inhibition [3]: Active

Compound: C[C@]12CCCC[C@@]1(O)C(=O)C=C2c1ccoc1
- Activity [5]: Active
- Activity [1]: Dose-dependent effect
- Activity [2]: inactive
